Here are results for 20 compounds from ChEMBL document CHEMBL1921685, “Design and synthesis of triazolopyridazines substituted with methylisoquinolinone as selective c-Met kinase inhibitors” (Bioorg Med Chem Lett, 2011).

The target of data set [1] is Hepatocyte growth factor receptor (Homo sapiens, UniProt P08581). Kind of data set: Inhibition of recombinant c-met by HTRF assay. A general note: In TR-FRET formats the signal depends on donor and acceptor labels being close together.
Data set [2] has as its target Macrophage-stimulating protein receptor (Homo sapiens, UniProt Q04912). The experiment in a line: Inhibition of RON.
Data set [3] concerns the target T1, Receptor-type tyrosine-protein kinase FLT3 (Homo sapiens, UniProt P36888).
T1 sequence (P36888 whole entry): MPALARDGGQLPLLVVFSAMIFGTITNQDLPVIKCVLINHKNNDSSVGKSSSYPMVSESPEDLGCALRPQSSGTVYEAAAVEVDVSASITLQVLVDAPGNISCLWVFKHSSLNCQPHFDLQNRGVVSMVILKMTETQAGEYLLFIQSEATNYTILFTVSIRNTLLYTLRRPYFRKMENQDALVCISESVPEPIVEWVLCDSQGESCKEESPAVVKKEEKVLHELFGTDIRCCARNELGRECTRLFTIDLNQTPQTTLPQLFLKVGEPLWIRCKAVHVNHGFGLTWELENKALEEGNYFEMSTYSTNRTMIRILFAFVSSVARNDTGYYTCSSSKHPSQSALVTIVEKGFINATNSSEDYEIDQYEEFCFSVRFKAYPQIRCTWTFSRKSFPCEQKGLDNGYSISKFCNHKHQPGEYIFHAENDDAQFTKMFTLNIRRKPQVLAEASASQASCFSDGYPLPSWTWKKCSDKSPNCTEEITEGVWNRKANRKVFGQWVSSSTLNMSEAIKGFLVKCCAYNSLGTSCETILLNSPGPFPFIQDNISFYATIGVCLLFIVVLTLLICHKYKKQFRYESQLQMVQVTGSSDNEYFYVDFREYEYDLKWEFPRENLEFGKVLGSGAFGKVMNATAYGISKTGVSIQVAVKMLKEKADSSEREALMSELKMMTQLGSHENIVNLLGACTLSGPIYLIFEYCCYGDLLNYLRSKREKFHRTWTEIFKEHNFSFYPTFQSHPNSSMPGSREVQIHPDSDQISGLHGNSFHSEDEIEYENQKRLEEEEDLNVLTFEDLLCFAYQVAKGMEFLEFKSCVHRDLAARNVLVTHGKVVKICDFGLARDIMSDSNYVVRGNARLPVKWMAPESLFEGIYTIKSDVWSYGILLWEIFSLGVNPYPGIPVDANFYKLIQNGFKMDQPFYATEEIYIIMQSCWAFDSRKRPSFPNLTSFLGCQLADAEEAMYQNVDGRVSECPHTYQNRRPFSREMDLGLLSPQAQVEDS
The experiment in a line: Inhibition of FLT3.

The target of data set [4] is High affinity nerve growth factor receptor (Homo sapiens, UniProt P04629). Kind of data set: Inhibition of TRKA.
High affinity nerve growth factor receptor, sequence (P04629 whole entry): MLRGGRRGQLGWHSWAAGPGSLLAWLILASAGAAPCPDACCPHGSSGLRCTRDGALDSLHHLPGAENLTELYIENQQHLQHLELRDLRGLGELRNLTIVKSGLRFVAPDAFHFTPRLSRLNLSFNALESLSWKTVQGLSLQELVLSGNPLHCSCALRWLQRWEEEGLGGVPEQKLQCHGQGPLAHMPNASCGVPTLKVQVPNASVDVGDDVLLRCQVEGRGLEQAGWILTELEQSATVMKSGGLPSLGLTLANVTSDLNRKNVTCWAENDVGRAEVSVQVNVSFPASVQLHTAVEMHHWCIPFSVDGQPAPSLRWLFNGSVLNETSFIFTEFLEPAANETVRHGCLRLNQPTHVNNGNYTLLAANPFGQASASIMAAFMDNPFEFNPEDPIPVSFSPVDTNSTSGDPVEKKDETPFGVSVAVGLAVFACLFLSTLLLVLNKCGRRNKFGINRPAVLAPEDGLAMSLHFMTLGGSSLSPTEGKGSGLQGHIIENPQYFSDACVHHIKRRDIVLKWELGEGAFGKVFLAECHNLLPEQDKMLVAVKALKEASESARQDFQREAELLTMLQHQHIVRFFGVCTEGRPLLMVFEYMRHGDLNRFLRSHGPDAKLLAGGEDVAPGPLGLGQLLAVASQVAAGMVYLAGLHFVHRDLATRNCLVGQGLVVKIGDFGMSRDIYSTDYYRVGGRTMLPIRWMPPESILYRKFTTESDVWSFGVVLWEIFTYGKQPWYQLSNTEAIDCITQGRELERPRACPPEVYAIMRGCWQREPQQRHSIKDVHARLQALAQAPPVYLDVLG
The target in the next data set is T2, Aurora kinase A (Homo sapiens, UniProt O14965).
T2 sequence (O14965 whole entry): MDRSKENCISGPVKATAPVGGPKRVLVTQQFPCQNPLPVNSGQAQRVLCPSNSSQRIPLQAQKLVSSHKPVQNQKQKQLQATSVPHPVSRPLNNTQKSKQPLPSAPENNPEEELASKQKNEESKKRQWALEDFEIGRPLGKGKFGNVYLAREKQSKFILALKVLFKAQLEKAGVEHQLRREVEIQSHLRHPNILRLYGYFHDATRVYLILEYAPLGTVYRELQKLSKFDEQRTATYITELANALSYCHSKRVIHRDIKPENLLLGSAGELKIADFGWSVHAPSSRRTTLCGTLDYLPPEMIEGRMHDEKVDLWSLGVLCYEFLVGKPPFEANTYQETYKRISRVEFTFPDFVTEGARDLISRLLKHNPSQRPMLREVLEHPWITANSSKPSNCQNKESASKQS
The experiment in a line: Inhibition of AurA.

The test system of the next data set is MKN-45. Kind of data set: Growth inhibition of c-met-amplified human MKN45 cells after 72 hrs by MTS assay. It is filed as functional. The note with it: MKN-45, 72 h. A general note: Tetrazolium dyes change colour on reduction, which living cells bring about.
The test system of another data set is SNU-5. Kind of data set: Growth inhibition of c-met-amplified human SNU5 cells after 72 hrs by MTS assay. The note with it: SNU-5, 72 h. It is filed as functional.
Data set [5] is described as follows: Growth inhibition of c-met-amplified human Hs 746T cells after 72 hrs by MTS assay. It is filed as functional. The settings on record: Hs746T.
The next data set relates to NCI-N87. Kind of data set: Growth inhibition of c-met-independent human NCI-N87 cells after 72 hrs by MTS assay. The class given is functional. The settings on record: NCI-N87, 72 h.
A short description of data set [6]: Cmax in rat at 10 mg/kg, po. The settings on record: in vivo. The class given is ADME, organism-based. The arrangement: dose 10 mg/kg, route oral. The gist of the method:
(§1)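 Rat pharmacokinetics: 10 mg/kg dose given, three rats per group.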

Data set [7] can be described thus: AUC in rat at 10 mg/kg, iv. The class given is ADME, organism-based. Also on record: dose 10 mg/kg, route intravenous. The note with it: plasma. A digest of the protocol:
as §1

Data set [8] in a line: AUC in rat at 10 mg/kg, po. The class given is ADME, organism-based. The arrangement: dose 10 mg/kg, route oral. The note with it: plasma. The gist of the method:
as §1

Data set [9] is described as follows: Clearance in rat at 10 mg/kg, iv. The class given is ADME, organism-based. Also on record: dose 10 mg/kg, route intravenous. The note with it: in vivo. A digest of the protocol: as §1
Data set [10] in a line: Oral bioavailability in rat at 10 mg/kg. It is filed as ADME, organism-based. The note with it: in vivo. The gist of the method:
as §1

The nature of data set [11]: Volume of distribution at steady state in rat at 10 mg/kg, iv. The class given is ADME, organism-based. The arrangement: dose 10 mg/kg, route intravenous. The settings on record: in vivo, read-out: Vdss. The gist of the method: as §1

Hepatocyte growth factor receptor, sequence (P08581 whole entry): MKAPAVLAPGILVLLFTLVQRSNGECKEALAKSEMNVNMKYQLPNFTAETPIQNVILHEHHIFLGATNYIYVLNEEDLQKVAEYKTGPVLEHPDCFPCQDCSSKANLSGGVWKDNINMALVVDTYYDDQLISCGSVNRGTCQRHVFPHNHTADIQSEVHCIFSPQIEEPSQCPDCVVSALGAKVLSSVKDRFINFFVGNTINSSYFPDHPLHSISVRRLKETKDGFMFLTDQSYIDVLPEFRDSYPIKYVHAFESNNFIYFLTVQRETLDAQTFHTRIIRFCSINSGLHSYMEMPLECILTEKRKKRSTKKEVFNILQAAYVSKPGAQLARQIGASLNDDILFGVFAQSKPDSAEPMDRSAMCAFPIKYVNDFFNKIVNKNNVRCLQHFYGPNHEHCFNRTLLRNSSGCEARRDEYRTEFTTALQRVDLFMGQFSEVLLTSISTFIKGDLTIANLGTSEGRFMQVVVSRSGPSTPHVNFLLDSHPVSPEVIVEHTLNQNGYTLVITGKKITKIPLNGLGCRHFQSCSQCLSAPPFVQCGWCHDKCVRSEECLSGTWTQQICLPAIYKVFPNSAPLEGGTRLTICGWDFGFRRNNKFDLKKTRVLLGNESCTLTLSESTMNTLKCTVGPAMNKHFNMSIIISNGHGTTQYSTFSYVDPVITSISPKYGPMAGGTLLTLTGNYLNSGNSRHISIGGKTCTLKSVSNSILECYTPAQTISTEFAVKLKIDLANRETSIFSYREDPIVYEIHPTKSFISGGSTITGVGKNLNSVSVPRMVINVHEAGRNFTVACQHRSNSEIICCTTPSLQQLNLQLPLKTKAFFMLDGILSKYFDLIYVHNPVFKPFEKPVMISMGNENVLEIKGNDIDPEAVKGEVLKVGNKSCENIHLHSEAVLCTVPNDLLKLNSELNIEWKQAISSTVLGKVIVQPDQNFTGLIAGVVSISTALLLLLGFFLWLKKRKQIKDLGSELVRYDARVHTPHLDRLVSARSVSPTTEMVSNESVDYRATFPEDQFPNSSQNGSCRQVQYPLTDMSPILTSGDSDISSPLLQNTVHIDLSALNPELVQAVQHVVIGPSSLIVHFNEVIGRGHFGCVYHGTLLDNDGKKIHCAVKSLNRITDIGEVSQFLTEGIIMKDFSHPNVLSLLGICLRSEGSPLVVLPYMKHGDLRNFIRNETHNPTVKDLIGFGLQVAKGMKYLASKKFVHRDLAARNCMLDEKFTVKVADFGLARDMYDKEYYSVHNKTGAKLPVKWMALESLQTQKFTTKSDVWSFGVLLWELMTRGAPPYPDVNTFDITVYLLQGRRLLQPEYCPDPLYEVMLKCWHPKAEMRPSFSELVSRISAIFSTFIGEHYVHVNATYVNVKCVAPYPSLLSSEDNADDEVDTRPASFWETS
Macrophage-stimulating protein receptor, sequence (Q04912 25-304 limits assumed): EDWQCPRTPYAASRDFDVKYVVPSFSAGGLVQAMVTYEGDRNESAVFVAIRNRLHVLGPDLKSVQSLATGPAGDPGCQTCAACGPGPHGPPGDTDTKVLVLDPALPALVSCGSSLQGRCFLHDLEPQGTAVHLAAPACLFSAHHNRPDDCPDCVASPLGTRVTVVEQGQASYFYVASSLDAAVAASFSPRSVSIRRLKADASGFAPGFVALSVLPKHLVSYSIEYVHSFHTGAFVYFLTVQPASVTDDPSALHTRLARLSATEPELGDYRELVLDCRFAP
Macrophage-stimulating protein receptor, sequence (Q04912 310-1400 limits assumed): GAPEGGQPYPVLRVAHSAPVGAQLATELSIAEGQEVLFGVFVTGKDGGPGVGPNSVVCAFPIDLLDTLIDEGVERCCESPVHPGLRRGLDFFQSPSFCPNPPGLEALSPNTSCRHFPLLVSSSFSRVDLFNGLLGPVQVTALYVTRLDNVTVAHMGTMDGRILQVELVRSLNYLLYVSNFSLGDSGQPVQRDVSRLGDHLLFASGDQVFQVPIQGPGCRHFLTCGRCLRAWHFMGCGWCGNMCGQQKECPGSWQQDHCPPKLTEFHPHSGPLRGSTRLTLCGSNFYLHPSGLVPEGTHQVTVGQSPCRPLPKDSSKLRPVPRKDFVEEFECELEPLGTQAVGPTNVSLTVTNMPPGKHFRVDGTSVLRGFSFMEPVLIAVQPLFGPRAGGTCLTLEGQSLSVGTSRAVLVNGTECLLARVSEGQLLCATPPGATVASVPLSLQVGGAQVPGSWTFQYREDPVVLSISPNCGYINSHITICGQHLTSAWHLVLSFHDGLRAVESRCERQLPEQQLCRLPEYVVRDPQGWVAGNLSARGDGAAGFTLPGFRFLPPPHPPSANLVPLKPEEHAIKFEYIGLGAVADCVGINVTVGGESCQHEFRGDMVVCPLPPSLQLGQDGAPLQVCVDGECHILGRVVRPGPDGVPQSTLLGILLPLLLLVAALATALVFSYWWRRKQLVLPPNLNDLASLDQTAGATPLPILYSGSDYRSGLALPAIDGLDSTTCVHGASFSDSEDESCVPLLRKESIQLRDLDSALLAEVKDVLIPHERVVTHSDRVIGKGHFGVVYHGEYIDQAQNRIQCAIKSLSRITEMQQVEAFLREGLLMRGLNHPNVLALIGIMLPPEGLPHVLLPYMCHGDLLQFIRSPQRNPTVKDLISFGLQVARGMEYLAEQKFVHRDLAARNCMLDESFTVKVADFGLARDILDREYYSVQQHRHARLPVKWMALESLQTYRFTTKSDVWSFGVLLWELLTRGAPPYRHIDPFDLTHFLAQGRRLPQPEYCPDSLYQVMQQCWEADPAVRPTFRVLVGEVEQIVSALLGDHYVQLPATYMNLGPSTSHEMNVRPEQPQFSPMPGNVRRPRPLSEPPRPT

As a reminder, the IC50 is the point on the concentration scale where inhibition reaches its midpoint. In the case of `O=c1[nH]ccc2c(Cc3nnc4ccc(-c5cn[nH]c5)nn34)cccc12`, the IC50 in data set [1] came out at 5 nM.

The GI50 is the concentration that inhibits growth by half. Lower therefore signals more potent growth inhibition. For `Cn1cc(-c2ccc3nnc(Cc4cccc5c(=O)[nH]ccc45)n3n2)cn1`, the IC50 in data set [1] is 2 nM; in data set [2] it was > 10 µM; in data set [3], > 10 µM; in data set [4], > 10 µM; against Aurora kinase A, > 10 µM. For the same compound, the GI50 was 130 nM in the data set on MKN-45, 690 nM in the data set with SNU-5, 64 nM in [5] and > 10 µM in the data set on NCI-N87.

The term Cmax denotes the peak of the concentration-time curve. In general, AUC refers to concentration integrated over time. High values mean high exposure, low ones low exposure. As usually defined, the clearance is the rate of elimination divided by the concentration. The term bioavailability denotes the share of a dose that reaches the circulation, judged against a reference dose that is usually intravenous. A lower bioavailability goes with poor availability. Regarding `O=c1[nH]ccc2c(Cc3nnc4ccc(-c5ccccc5)nn34)cccc12`, the IC50 in data set [1] is 3 nM; in data set [2] it was > 10 µM; in data set [3] it was > 10 µM; in [4] it was > 10 µM; against Aurora kinase A it was > 10 µM. For the same compound, the GI50 with MKN-45 is 38 nM; with SNU-5, 59 nM; in [5] it was 71 nM; with NCI-N87, > 10 µM. Moreover, the Cmax in data set [6] amounted to 300 ng/mL. Moreover, the area under the curve (AUC) in data set [7] stood at 11200 ng·h/mL; in data set [8], 3900 ng·h/mL. The compound further had a clearance in [9] of 13.3 mL/min/kg. The compound also gave a bioavailability in data set [10] of 35%. The Vd in data set [11] came to 6.4 L/kg.

As for `O=c1[nH]ccc2c(Cc3nnc4ccc(-c5cnn(CCO)c5)nn34)cccc12`, in data set [1], the IC50 was 2 nM.

Turning to `O=c1[nH]ccc2c(Cc3nnc4ccc(-c5cnn(C6CCNCC6)c5)nn34)cccc12`, the IC50 in data set [1] was determined as 27 nM.

`O=c1[nH]ccc2c(Cc3nnc4ccc(N5CCCC5)nn34)cccc12`: the IC50 in data set [1] was determined as 27 nM.

`O=c1[nH]ccc2c(Cc3nnc4ccc(N5CCCCC5)nn34)cccc12`: the IC50 in data set [1] came out at 29 nM.

In the case of `O=c1[nH]ccc2c(Cc3nnc4ccc(-c5ccsc5)nn34)cccc12`, the IC50 in data set [1] is 4 nM. For the same compound, the GI50 with MKN-45 is 32 nM; with SNU-5, 56 nM; in [5] it was 170 nM; in the data set with NCI-N87, > 10 µM.

Take `O=c1[nH]ccc2c(Cc3nnc4ccc(-c5cccnc5)nn34)cccc12`: in [1], the IC50 is 5 nM. Further, the concentration for 50% growth inhibition (GI50) is 420 nM in the data set with MKN-45, 450 nM in the data set with SNU-5, 400 nM in [5] and > 10 µM in the data set on NCI-N87.

Take `O=c1[nH]ccc2c(Cc3nnc4ccc(-c5csc6ccccc56)nn34)cccc12`: in data set [1], the IC50 was 14 nM.

Turning to `Cc1ccccc1-c1ccc2nnc(Cc3cccc4c(=O)[nH]ccc34)n2n1`, in data set [1], the 50% inhibitory concentration (IC50) stood at 72 nM.

On to `O=c1[nH]ccc2c(Cc3nnc4ccc(-c5ccccc5Cl)nn34)cccc12`, for which, in data set [1], the IC50 was determined as 4 nM.

In the case of `O=c1[nH]ccc2c(Cc3nnc4ccc(-c5cccc(Cl)c5)nn34)cccc12`, the IC50 in [1] came out at 7 nM. Also, the GI50 is 11 nM with MKN-45, 19 nM with SNU-5, 53 nM in data set [5] and > 10 µM in the data set with NCI-N87.

`O=c1[nH]ccc2c(Cc3nnc4ccc(-c5cccc(F)c5)nn34)cccc12`: in [1], the half-maximal inhibitory concentration (IC50) worked out at 3 nM. Moreover, the GI50 in the data set with MKN-45 was 42 nM; in the data set on SNU-5, 52 nM; in data set [5], 130 nM; with NCI-N87 it was > 10 µM.

Take `O=c1[nH]ccc2c(Cc3nnc4ccc(-c5cccc([N+](=O)[O-])c5)nn34)cccc12`: the half-inhibitory concentration (IC50) in data set [1] was found to be 4 nM.

Take `N#Cc1cccc(-c2ccc3nnc(Cc4cccc5c(=O)[nH]ccc45)n3n2)c1`: the IC50 in [1] was found to be 3 nM. Moreover, the GI50 in the data set with MKN-45 is 36 nM; in the data set with SNU-5, 120 nM; in [5], 59 nM; with NCI-N87 it was > 10 µM.

For `O=c1[nH]ccc2c(Cc3nnc4ccc(-c5cccc(O)c5)nn34)cccc12`, the IC50 in [1] was 3 nM. Also, the GI50 in the data set with MKN-45 was 470 nM; with SNU-5, 1100 nM; in [5] it was 600 nM; in the data set with NCI-N87, > 10 µM.

For the compound `COc1cccc(-c2ccc3nnc(Cc4cccc5c(=O)[nH]ccc45)n3n2)c1`, the IC50 in data set [1] was determined as 5 nM. The concentration for 50% growth inhibition (GI50) in the data set on MKN-45 is 95 nM; in the data set with SNU-5 it was 130 nM; in data set [5], 100 nM; in the data set with NCI-N87, > 10 µM.

In the case of `Cn1ccc2c(Cc3nnc4ccc(-c5cccc(F)c5)nn34)cccc2c1=O`, in data set [1], the IC50 stood at 73 nM.

`CCn1ccc2c(Cc3nnc4ccc(-c5cccc(F)c5)nn34)cccc2c1=O`: the IC50 in data set [1] was 72 nM.
